Laboratory results reported in ChEMBL document CHEMBL4270554, “Discovery of the cancer cell selective dual acting anti-cancer agent (Z)-2-(1H-indol-3-yl)-3-(isoquinolin-5-yl)acrylonitrile (A131)” (Eur J Med Chem, 2018).

How the values were obtained:
HT-29 = test: Antiproliferative activity against human HT-29 cells after 72 hrs by MTT assay; format: functional; conditions: HT-29, 72 h
Outline: (§1)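 Cells cultured at 37 °C, 5% CO₂ in medium with 10% FBS and penicillin/streptomycin, used within 12-20 passages. Seeded at 2.5×10^3 cells/well for 24 h, then compound added from DMSO stocks at 200-fold final concentration (final DMSO 0.5% v/v). After 72 h, 0.5 mg/mL MTT for 3 h, formazan dissolved in DMSO, A570 read. IC50 from sigmoidal fit; three independent determinations.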

AGS = test: Antiproliferative activity against human AGS cells after 72 hrs by MTT assay; format: functional; outline: as §1
[1] = Antiproliferative activity against human SGCC-GC38 cells after 72 hrs by MTT assay; format: functional; outline: as §1
[2] = Antiproliferative activity against human Ist1 cells after 72 hrs by MTT assay; format: functional; outline: as §1
Mus musculus = test: Toxicity in BALB/c athymic nu/nu mouse xenografted with human HCT15 cells assessed as effect on body weight at 20 mg/kg, ip bid administered 12 days; format: organism-based; conditions: in vivo, 288 h
Outline: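 Female BALB/c nu/nu mice aged 5–7 weeks, implanted subcutaneously in the flank with 5×10^6 HCT15 cells. At mean tumour 100–300 mm³, randomised into groups of 6. Given 20 mg/kg ip twice daily for 12 days, vehicle 10% DMSO/50% PEG400 in water pH 5.0.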

HeLa [3] = test: Inhibition of colony formation in human HeLa cells at 0.6 uM after 7 days by plate colony counting method relative to control; format: functional; conditions: 168 h
Outline: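 Anchorage-independent growth: HeLa cells (1×10^4 per well) in 0.4% soft agar layered over 1% agar. Compound added at final 0.15, 0.3, 0.6, 1.25, 2.5 and 5 μM. HeLa colonies counted.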

NUGC-3 = test: Antiproliferative activity against human NUGC3 cells after 72 hrs by MTT assay; format: functional; conditions: NUGC-3, 72 h; outline: as §1
[4] = Intrinsic clearance in pooled male rat liver microsomes assessed per mg protein at 3 uM preincubated for 5 mins followed by NADPH addition measured after 45 mins by LC-MS/MS method; format: ADME, microsome; conditions: read-out: CLH
Outline: (§2)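 Pooled female or male rat liver microsomes (0.3 mg protein/mL) with substrate at final 3 μM in 0.1 M phosphate pH 7.4. Pre-incubated 5 min at 37 °C, then started with NADPH (final 1 mM). Sampled at 0–45 min in triplicate, quenched with cold acetonitrile plus internal standard. Parent measured by LC-MS/MS. Midazolam as positive control; no-NADPH negative control.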

HeLa [5] = test: Induction of autophagy in human HeLa cells assessed as increase in LC3-2 to LC3-1 ratio at 1.25 uM after 6 hrs by immunoblot analysis relative to control; format: functional
Outline: (§3)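 HeLa cells exposed 6 h to test agent (0.625–10 μM series) or chloroquine (1.25–100 μM series) vs DMSO; lysed in 1% Triton buffer (25 mM Tris pH 8.0, 150 mM NaCl, DTT, protease/phosphatase inhibitors), 14% SDS-PAGE, immunoblot with anti-LC3, anti-pH3(Ser10), β-actin loading. LC3-II/LC3-I band intensity ratio expressed relative to DMSO control.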

[6] = Antiproliferative activity against human ARPE19 cells after 72 hrs by MTT assay; format: cell-based; conditions: ARPE-19 cells; outline: as §1
A549 = test: Antiproliferative activity against human A549 cells after 72 hrs by MTT assay; format: functional; conditions: A549, 72 h; outline: as §1
U2OS = test: Antiproliferative activity against human U2OS cells after 72 hrs by MTT assay; format: functional; outline: as §1
[7] = Antiproliferative activity against human HEp-3 cells after 72 hrs by MTT assay; format: functional; outline: as §1
[8] = Antiproliferative activity against human AC10 cells at 50 uM after 72 hrs by MTT assay; format: cell-based
[9] = Antiproliferative activity against human SNU620 cells after 72 hrs by MTT assay; format: functional; conditions: SNU620, 72 h; outline: as §1
HeLa [10] = test: Induction of autophagy in human HeLa cells assessed as increase in LC3-2 to LC3-1 ratio at 0.625 uM after 6 hrs by immunoblot analysis relative to control; format: functional
Outline: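 HeLa cells were exposed for 6 h to the compound at 0.625, 1.25, 2.5, 5 or 10 µM, or to DMSO. Cells were lysed in 1% Triton buffer (pH 8.0) with protease and phosphatase inhibitors. Lysates were resolved by 14% SDS-PAGE and immunoblotted for LC3, with β-actin probed. The LC3-II/LC3-I band-intensity ratio was expressed relative to the DMSO control.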

[11] = Antiproliferative activity against human SNU1750 cells after 72 hrs by MTT assay; format: functional; outline: as §1
BJ = test: Induction of apoptosis in human BJ cells assessed as activation of caspase-3/7 up to 5 uM after 48 hrs by caspase-Glo 3/7 luminescent assay; format: cell-based
Outline: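 Normal and transformed BJ cells treated 48 h across a concentration series. Caspase-3/7 activity by Caspase-Glo 3/7 luminescence, normalized to viable cell number from MTT. Mean ± S.D., n=3; two-tailed unpaired t tests.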

Huh-7 = test: Antiproliferative activity against human HuH7 cells after 72 hrs by MTT assay; format: functional; conditions: Huh-7, 72 h; outline: as §1
[12] = Intrinsic clearance in pooled female rat liver microsomes assessed per mg protein at 3 uM preincubated for 5 mins followed by NADPH addition measured after 45 mins by LC-MS/MS method; format: ADME, microsome; conditions: read-out: CLH; outline: as §2
HeLa [13] = test: Induction of autophagy in human HeLa cells assessed as increase in LC3-2 to LC3-1 ratio at 2.5 uM after 6 hrs by immunoblot analysis relative to control; format: functional; outline: as §3
hTERT-BJ = test: Induction of autophagy in human hTERT-BJ cells transformed with hTert, small t, shRNAs against p53 and pRb and H-RasV12-ER assessed as increase in LC3-2 to LC3-1 ratio at 5 uM after 24 hrs by immunoblot analysis relative to control; format: functional
Outline: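 Fully transformed BJ fibroblasts (hTert, small t, shRNAs to p53 and pRb, H-RasV12-ER) grown at 37 °C, 5% CO2 in 10% FBS medium; treated 24 h at 5 μM. Triton lysis, 14% SDS-PAGE, LC3 immunoblot; LC3-II/LC3-I band ratio relative to DMSO-treated control, under 2-fold induction deemed insignificant.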

SNU1 = test: Antiproliferative activity against human SNU1 cells after 72 hrs by MTT assay; format: functional; conditions: SNU1, 72 h; outline: as §1
HGC-27 = test: Antiproliferative activity against human HGC27 cells after 72 hrs by MTT assay; format: functional; conditions: HGC-27, 72 h; outline: as §1
HeLa [14] = test: Antiproliferative activity against human HeLa cells after 72 hrs by MTT assay; format: functional; outline: as §1
DLD-1 = test: Antiproliferative activity against human DLD1 cells after 72 hrs by MTT assay; format: functional; conditions: DLD-1, 72 h; outline: as §1
[15] = Antiproliferative activity against human IMR90 cells after 72 hrs by MTT assay; format: cell-based; conditions: IMR-90 cells; outline: as §1
HeLa [16] = test: Induction of autophagy in human HeLa cells assessed as increase in LC3-2 to LC3-1 ratio at 10 uM after 6 hrs by immunoblot analysis relative to control; format: functional; outline: as §3
SNU-449 = test: Antiproliferative activity against human SNU449 cells after 72 hrs by MTT assay; format: functional; conditions: SNU-449, 72 h; outline: as §1

In the case of `N#C/C(=C\c1cccc2cnccc12)c1c[nH]c2ccccc12`, the GI50 (HT-29) was 900 nM, the GI50 (AGS) was 1100 nM and the GI50 [1] was 1900 nM. For the same compound, the GI50 [2] was 2200 nM, the Activity (Mus musculus) was “Non-Toxic” and the inhibition at 0.6 µM (HeLa [3]) was 50%. For the same compound, the GI50 (NUGC-3) was 1000 nM, the microsomal CLint at 3 µM [4] was 299 µL/min/mg and the “fold change (FC)” value (HeLa [5]) was 2.3. For the same compound, the GI50 at 72 h [6] was > 10000 nM, the GI50 (A549) was 2000 nM and the GI50 (U2OS) was 1500 nM. The GI50 [7] was 3700 nM, the Activity [8] was 77.6% and the GI50 [9] was 1000 nM. For the same compound, the “fold change (FC)” value (HeLa [10]) was 1, the GI50 [11] was 700 nM and the Activity (BJ) was “Non-Toxic”. For the same compound, the GI50 (Huh-7) was 1200 nM, the microsomal CLint at 3 µM [12] was 59 µL/min/mg and the “fold change (FC)” value (HeLa [13]) was 3. For the same compound, the “fold change (FC)” value (hTERT-BJ) was 5, the GI50 (SNU1) was 900 nM and the GI50 (HGC-27) was 1200 nM. It also gave a GI50 (HeLa [14]) of 1400 nM, a GI50 (DLD-1) of 1200 nM and a GI50 at 72 h [15] of 5800 nM. The “fold change (FC)” value (HeLa [16]) was 4.3 and the GI50 (SNU-449) was 2300 nM.
